≈ marks a conversion by molar mass, not a printed value.
How the values were obtained:
Assay type in all cases: functional
[1] = system: Streptococcus pyogenes; experiment: Antibacterial activity against Streptococcus pyogenes ATCC 8668 by agar dilution method
How it was run: (§1)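 MIC measured by agar dilution on Mueller–Hinton agar. Strains were a reference culture and clinically isolated strains. The pneumococcal isolates were penicillin-susceptible clinical isolates.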

[2] = system: Staphylococcus aureus; experiment: Antibacterial activity against methicillin-susceptible Staphylococcus aureus ATCC 29213 by agar dilution method
How it was run: (§2)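 MIC determined by agar dilution on Mueller–Hinton agar against reference strains.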

[3] = system: Streptococcus pneumoniae; experiment: Antibacterial activity against penicillin-susceptible Streptococcus pneumoniae isolate S2 by agar dilution method; how it was run: as §1
[4] = system: Staphylococcus aureus; experiment: Antibacterial activity against methicillin-susceptible Staphylococcus aureus isolate 2 by agar dilution method
How it was run: (§3)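 MIC determined by agar dilution on Mueller–Hinton agar against clinically isolated methicillin-susceptible S. aureus.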

[5] = system: Streptococcus pneumoniae; experiment: Antibacterial activity against penicillin intermediate-resistant Streptococcus pneumoniae isolate I2 by agar dilution method
How it was run: (§4)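 MIC determined by agar dilution on Mueller–Hinton agar against clinically isolated penicillin-intermediate-resistant S. pneumoniae.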

[6] = system: Streptococcus pyogenes; experiment: Antibacterial activity against Streptococcus pyogenes isolate 1 by agar dilution method; how it was run: as §1
[7] = system: Staphylococcus aureus; experiment: Antibacterial activity against methicillin-resistant Staphylococcus aureus 2 by agar dilution method
How it was run: (§5)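 MIC determined by agar dilution on Mueller–Hinton agar against clinical strains of methicillin-resistant S. aureus.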

[8] = system: Streptococcus pyogenes; experiment: Antibacterial activity against Streptococcus pyogenes isolate 3 by agar dilution method; how it was run: as §1
[9] = system: Streptococcus pneumoniae; experiment: Antibacterial activity against penicillin intermediate-resistant Streptococcus pneumoniae isolate I3 by agar dilution method; how it was run: as §4
[10] = system: Staphylococcus aureus; experiment: Antibacterial activity against methicillin-resistant Staphylococcus aureus 3 by agar dilution method; how it was run: as §5
[11] = system: Streptococcus pneumoniae; experiment: Antibacterial activity against Streptococcus pneumoniae ATCC 49619 by agar dilution method; conditions: ATCC49619; how it was run: as §2
[12] = system: Streptococcus pyogenes; experiment: Antibacterial activity against Streptococcus pyogenes isolate 2 by agar dilution method; how it was run: as §1
[13] = system: Streptococcus pneumoniae; experiment: Antibacterial activity against penicillin-susceptible Streptococcus pneumoniae isolate S1 by agar dilution method; how it was run: as §1
[14] = system: Streptococcus pneumoniae; experiment: Antibacterial activity against penicillin intermediate-resistant Streptococcus pneumoniae isolate I1 by agar dilution method; how it was run: as §4
[15] = system: Staphylococcus aureus; experiment: Antibacterial activity against methicillin-susceptible Staphylococcus aureus isolate 1 by agar dilution method; how it was run: as §3
[16] = system: Staphylococcus aureus; experiment: Antibacterial activity against methicillin-susceptible Staphylococcus aureus isolate 3 by agar dilution method; how it was run: as §3
[17] = system: Staphylococcus aureus; experiment: Antibacterial activity against methicillin-resistant Staphylococcus aureus 1 by agar dilution method; how it was run: as §5

SMILES	MIC [1] [µg/mL]	MIC [2] [µg/mL]	MIC [3] [µg/mL]	MIC [4] [µg/mL]	MIC [5] [µg/mL]	MIC [6] [µg/mL]	MIC [7] [µg/mL]	MIC [8] [µg/mL]	MIC [9] [µg/mL]	MIC [10] [µg/mL]	MIC [11] [µg/mL]	MIC [12] [µg/mL]	MIC [13] [µg/mL]	MIC [14] [µg/mL]	MIC [15] [µg/mL]	MIC [16] [µg/mL]	MIC [17] [µg/mL]
CC[C@H]1OC(=O)[C@H](C)C(=O)[C@H](C)[C@@H](O[C@@H]2O[C@H](C)C[C@H](N(C)C)[C@H]2O)[C@](C)(OC)C[C@@H](C)/C(=N\OC/C=C/c2cccc(OC)c2)[C@H](C)[C@@H](O)[C@]1(C)O	1 (≈ 1.34 µM)	2 (≈ 2.67 µM)	0.25 (≈ 0.334 µM)	2 (≈ 2.67 µM)	1 (≈ 1.34 µM)	0.25 (≈ 0.334 µM)	128 (≈ 171 µM)	1 (≈ 1.34 µM)	64 (≈ 85.5 µM)	2 (≈ 2.67 µM)	1 (≈ 1.34 µM)	1 (≈ 1.34 µM)	0.25 (≈ 0.334 µM)	64 (≈ 85.5 µM)	2 (≈ 2.67 µM)	2 (≈ 2.67 µM)	128 (≈ 171 µM)
CC[C@H]1OC(=O)[C@H](C)C(=O)[C@H](C)[C@@H](O[C@@H]2O[C@H](C)C[C@H](N(C)C)[C@H]2O)[C@](C)(OC)C[C@@H](C)/C(=N\OC/C=C/c2ccc(OC)c(OC)c2)[C@H](C)[C@@H](O)[C@]1(C)O	0.25 (≈ 0.321 µM)	1 (≈ 1.28 µM)	0.06 (≈ 0.077 µM)	1 (≈ 1.28 µM)	0.5 (≈ 0.642 µM)	0.06 (≈ 0.077 µM)	128 (≈ 164 µM)	0.25 (≈ 0.321 µM)	0.5 (≈ 0.642 µM)	1 (≈ 1.28 µM)	0.25 (≈ 0.321 µM)	0.25 (≈ 0.321 µM)	0.06 (≈ 0.077 µM)	32 (≈ 41.1 µM)	0.5 (≈ 0.642 µM)	1 (≈ 1.28 µM)	128 (≈ 164 µM)
CC[C@H]1OC(=O)[C@H](C)C(=O)[C@H](C)[C@@H](O[C@@H]2O[C@H](C)C[C@H](N(C)C)[C@H]2O)[C@](C)(OC)C[C@@H](C)/C(=N\OC/C=C/c2cccnc2)[C@H](C)[C@@H](O)[C@]1(C)O	0.25 (≈ 0.347 µM)	0.5 (≈ 0.695 µM)	0.06 (≈ 0.0833 µM)	0.25 (≈ 0.347 µM)	0.25 (≈ 0.347 µM)	0.06 (≈ 0.0833 µM)	128 (≈ 178 µM)	0.06 (≈ 0.0833 µM)	0.06 (≈ 0.0833 µM)	0.5 (≈ 0.695 µM)	0.125 (≈ 0.174 µM)	0.06 (≈ 0.0833 µM)	0.06 (≈ 0.0833 µM)	64 (≈ 88.9 µM)	0.25 (≈ 0.347 µM)	0.25 (≈ 0.347 µM)	128 (≈ 178 µM)
CC[C@H]1OC(=O)[C@H](C)C(=O)[C@H](C)[C@@H](O[C@@H]2O[C@H](C)C[C@H](N(C)C)[C@H]2O)[C@](C)(OC)C[C@@H](C)/C(=N\OC/C=C/c2cncc3ccccc23)[C@H](C)[C@@H](O)[C@]1(C)O	0.25 (≈ 0.325 µM)	1 (≈ 1.3 µM)	0.25 (≈ 0.325 µM)	0.5 (≈ 0.649 µM)	0.5 (≈ 0.649 µM)	0.06 (≈ 0.0779 µM)	128 (≈ 166 µM)	0.25 (≈ 0.325 µM)	1 (≈ 1.3 µM)	0.5 (≈ 0.649 µM)	0.25 (≈ 0.325 µM)	0.25 (≈ 0.325 µM)	0.25 (≈ 0.325 µM)	32 (≈ 41.6 µM)	1 (≈ 1.3 µM)	0.5 (≈ 0.649 µM)	128 (≈ 166 µM)
CC[C@H]1OC(=O)[C@H](C)C(=O)[C@H](C)[C@@H](O[C@@H]2O[C@H](C)C[C@H](N(C)C)[C@H]2O)[C@](C)(OC)C[C@@H](C)/C(=N\OC/C=C/c2cncnc2)[C@H](C)[C@@H](O)[C@]1(C)O	0.25 (≈ 0.347 µM)	0.5 (≈ 0.694 µM)	0.125 (≈ 0.173 µM)	0.5 (≈ 0.694 µM)	0.5 (≈ 0.694 µM)	0.06 (≈ 0.0832 µM)	128 (≈ 178 µM)	0.25 (≈ 0.347 µM)	1 (≈ 1.39 µM)	0.5 (≈ 0.694 µM)	0.25 (≈ 0.347 µM)	0.25 (≈ 0.347 µM)	0.125 (≈ 0.173 µM)	128 (≈ 178 µM)	0.5 (≈ 0.694 µM)	0.5 (≈ 0.694 µM)	128 (≈ 178 µM)
CC[C@H]1OC(=O)[C@H](C)C(=O)[C@H](C)[C@@H](O[C@@H]2O[C@H](C)C[C@H](N(C)C)[C@H]2O)[C@](C)(OC)C[C@@H](C)/C(=N\OC/C=C/c2ccc(OC)cc2)[C@H](C)[C@@H](O)[C@]1(C)O	0.5 (≈ 0.668 µM)	2 (≈ 2.67 µM)	0.25 (≈ 0.334 µM)	1 (≈ 1.34 µM)	0.5 (≈ 0.668 µM)	0.25 (≈ 0.334 µM)	126 (≈ 168 µM)	0.5 (≈ 0.668 µM)	0.5 (≈ 0.668 µM)	2 (≈ 2.67 µM)	0.5 (≈ 0.668 µM)	0.5 (≈ 0.668 µM)	0.25 (≈ 0.334 µM)	64 (≈ 85.5 µM)	2 (≈ 2.67 µM)	1 (≈ 1.34 µM)	128 (≈ 171 µM)
